Experiments:
Format in all cases: functional
Conditions in all cases: Homo sapiens
SR = test: Antitumor activity against SR cells
How it was run: (§1)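 Tested in the NCI 60-human-tumour-cell-line panel at five concentrations, in 10-fold dilutions from 10^-4 to 10^-8 M. Three parameters were taken from the dose-response data, each as log10 of the molar concentration: GI50 (50% net growth inhibition), TGI (total growth inhibition) and LC50 (50% net cell death).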

A549 = test: Antitumor activity against A549 cells
[1] = Antitumor activity against MALME 3M cells
M14 = test: Antitumor activity against M14 cells
SK-MEL-28 = test: Antitumor activity against SK-MEL-28 cells
SK-MEL-5 = test: Antitumor activity against SK-MEL-5 cells; how it was run: as §1
UACC-257 = test: Antitumor activity against UACC257 cells; how it was run: as §1
UACC-62 = test: Antitumor activity against UACC62 cells; how it was run: as §1
OVCAR-3 = test: Antitumor activity against OVCAR-3 cells
OVCAR-4 = test: Antitumor activity against OVCAR4 cells
OVCAR-8 = test: Antitumor activity against OVCAR8 cells
A498 = test: Antitumor activity against A498 cells
ACHN = test: Antitumor activity against ACHN cells
CAKI-1 = test: Antitumor activity against CAKI1 cells
SN12C = test: Antitumor activity against SN12C cells; how it was run: as §1
TK-10 = test: Antitumor activity against TK10 cells; how it was run: as §1
PC-3 = test: Antitumor activity against PC3 cells
DU-145 = test: Antitumor activity against DU145 cells
MCF7 = test: Antitumor activity against MCF7 cells
MDA-MB-231 = test: Antitumor activity against MDA-MB-231 cells
[2] = read-out: Log LC50 (the source's name) (converted)

**Q.** Which GI50 (SR) does the source give for `O=C(NNS(=O)(=O)c1ccc(Cl)cc1Cl)c1cccnc1Nc1ccc(Cl)cc1` here?
**A.** 14.8 µM

**Q.** What about the LC50 (SR) of the same molecule?
**A.** 97.7 µM

**Q.** And the TGI (SR; read-out: Log TGI (converted))?
**A.** 38 µM

**Q.** And the GI50 (A549)?
**A.** 24.5 µM

**Q.** And the LC50 (A549)?
**A.** > 100 µM

**Q.** And the TGI (A549; read-out: Log TGI (converted))?
**A.** 70.8 µM

**Q.** What about the GI50 [1] of the same molecule?
**A.** 34.7 µM

**Q.** And the CC50 [1, 2]?
**A.** > 100 µM

**Q.** And the TGI ([1]; read-out: Log TGI (converted))?
**A.** 34.7 µM

**Q.** What about the GI50 (M14) of the same molecule?
**A.** 19.1 µM

**Q.** And the LC50 (M14)?
**A.** 79.4 µM

**Q.** And the TGI (M14; read-out: Log TGI (converted))?
**A.** 38.9 µM

**Q.** And the GI50 (SK-MEL-28)?
**A.** 35.5 µM

**Q.** What about the LC50 (SK-MEL-28) of the same molecule?
**A.** > 100 µM

**Q.** What about the TGI (SK-MEL-28; read-out: Log TGI (converted)) of the same molecule?
**A.** > 100 µM

**Q.** And the GI50 (SK-MEL-5)?
**A.** 14.1 µM

**Q.** And the LC50 (SK-MEL-5)?
**A.** 61.7 µM

**Q.** And the TGI (SK-MEL-5; read-out: Log TGI (converted))?
**A.** 29.5 µM

**Q.** What about the GI50 (UACC-257) of the same molecule?
**A.** 22.9 µM

**Q.** And the LC50 (UACC-257)?
**A.** > 100 µM

**Q.** What about the TGI (UACC-257; read-out: Log TGI (converted)) of the same molecule?
**A.** 60.3 µM

**Q.** What about the GI50 (UACC-62) of the same molecule?
**A.** 21.9 µM

**Q.** What about the LC50 (UACC-62) of the same molecule?
**A.** > 100 µM

**Q.** What about the TGI (UACC-62; read-out: Log TGI (converted)) of the same molecule?
**A.** 75.9 µM

**Q.** What about the GI50 (OVCAR-3) of the same molecule?
**A.** 20.4 µM

**Q.** What about the CC50 (OVCAR-3; [2]) of the same molecule?
**A.** > 100 µM

**Q.** What about the TGI (OVCAR-3; read-out: Log TGI (converted)) of the same molecule?
**A.** > 100 µM

**Q.** And the GI50 (OVCAR-4)?
**A.** 28.8 µM

**Q.** And the LC50 (lethal concentration, 50%) (OVCAR-4)?
**A.** > 100 µM

**Q.** What about the TGI (OVCAR-4; read-out: Log TGI (converted)) of the same molecule?
**A.** > 100 µM

**Q.** And the GI50 (OVCAR-8)?
**A.** 26.9 µM

**Q.** And the CC50 (OVCAR-8; [2])?
**A.** > 100 µM

**Q.** And the TGI (OVCAR-8; read-out: Log TGI (converted))?
**A.** 74.1 µM

**Q.** And the GI50 (A498)?
**A.** 25.1 µM

**Q.** What about the LC50 (A498) of the same molecule?
**A.** 91.2 µM

**Q.** And the TGI (A498; read-out: Log TGI (converted))?
**A.** 47.9 µM

**Q.** And the GI50 (ACHN)?
**A.** 29.5 µM

**Q.** What about the LC50 (ACHN) of the same molecule?
**A.** > 100 µM

**Q.** What about the TGI (ACHN; read-out: Log TGI (converted)) of the same molecule?
**A.** 93.3 µM

**Q.** What about the GI50 (CAKI-1) of the same molecule?
**A.** 20 µM

**Q.** And the LC50 (CAKI-1)?
**A.** > 100 µM

**Q.** What about the TGI (CAKI-1; read-out: Log TGI (converted)) of the same molecule?
**A.** 58.9 µM

**Q.** And the GI50 (SN12C)?
**A.** 31.6 µM

**Q.** And the LC50 (SN12C)?
**A.** > 100 µM

**Q.** What about the TGI (SN12C; read-out: Log TGI (converted)) of the same molecule?
**A.** > 100 µM

**Q.** What about the GI50 (TK-10) of the same molecule?
**A.** 28.8 µM

**Q.** And the LC50 (TK-10)?
**A.** > 100 µM

**Q.** And the TGI (TK-10; read-out: Log TGI (converted))?
**A.** 85.1 µM

**Q.** What about the GI50 (PC-3) of the same molecule?
**A.** 23.4 µM

**Q.** What about the LC50 (PC-3) of the same molecule?
**A.** > 100 µM

**Q.** What about the TGI (PC-3; read-out: Log TGI (converted)) of the same molecule?
**A.** 81.3 µM

**Q.** What about the GI50 (DU-145) of the same molecule?
**A.** 41.7 µM

**Q.** What about the LC50 (DU-145) of the same molecule?
**A.** > 100 µM

**Q.** And the TGI (DU-145; read-out: Log TGI (converted))?
**A.** > 100 µM

**Q.** What about the GI50 (MCF7) of the same molecule?
**A.** 35.5 µM

**Q.** And the LC50 (MCF7)?
**A.** > 100 µM

**Q.** What about the TGI (MCF7; read-out: Log TGI (converted)) of the same molecule?
**A.** > 100 µM

**Q.** And the GI50 (MDA-MB-231)?
**A.** 19.1 µM

**Q.** And the LC50 (MDA-MB-231)?
**A.** > 100 µM

Reference: ChEMBL document CHEMBL1144562, “Synthesis of a new class of 2-anilino substituted nicotinyl arylsulfonylhydrazides as potential anticancer and antibacterial agents” (2007)
